Key:
[1] = system: L1210; test: Antitumor activity against mouse L1210 cells allografted in mouse assessed as increase in life span at 400 umol/kg/day, po using 0.9% (W/V) aqueous NaCl vehicle for 5 days 24 hrs after tumor inoculation; format: functional
Outline: (§1)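 Mice were inoculated ip on day 0 with 1×10^6 L1210 cells each. Dosing started 24 h later, once daily for 5 days, in groups of eight. Survival was recorded to the nearest day. %ILS was calculated from median survival of treated vs control groups, with ≥25% counted as significant. For the plain-saline and HCl vehicles, compound was first wetted with a few drops of ethanol (<5% v/v).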

[2] = system: Rattus norvegicus; test: Immunosuppression activity in rat assessed as reduction of adjuvant-induced acute inflammation administered po twice daily on days 0 to 14
[3] = system: Rattus norvegicus; test: Immunosuppression activity in experimental allergic encephalomyelitis rat model administered po for days 1 to 13 measured on day 14
[4] = system: L1210; test: Antitumor activity against mouse L1210 cells allografted in mouse assessed as increase in life span at 100 umol/kg/day, po using 0.9% (W/V) aqueous NaCl vehicle for 5 days 24 hrs after tumor inoculation; format: functional; outline: as §1
[5] = system: Rattus norvegicus; test: Immunosuppression in experimental allergic encephalomyelitis rat model administered po for days 1 to 13 measured on day 17
[6] = system: L1210; test: Antitumor activity against mouse L1210 cells allografted in mouse assessed as increase in life span at 200 umol/kg/day, po using 0.9% (W/V) aqueous NaCl vehicle for 5 days 24 hrs after tumor inoculation; format: functional; outline: as §1
[7] = system: Rattus norvegicus; test: Immunosuppression activity in rat assessed as reduction of adjuvant-induced polyarthritis administered po twice daily on days 0 to 14 measured on day 21
[8] = system: Rattus norvegicus; test: Immunosuppression activity in rat assessed as reduction of adjuvant-induced polyarthritis administered po twice daily for days 0 to 14 measured on day 15
[9] = system: L1210; test: Antitumor activity against mouse L1210 cells allografted in mouse assessed as increase in life span at 100 umol/kg/day, ip using 0.9% (W/V) aqueous NaCl vehicle for 5 days 24 hrs after tumor inoculation; format: functional; outline: as §1
[10] = system: L1210; test: Antitumor activity against mouse L1210 cells allografted in mouse assessed as increase in life span at 400 umol/kg/day, po using 0.9% (W/V) aqueous NaCl vehicle for 5 days 24 hrs after tumor inoculation in presence of THU 10 mg/kg/day on days 1 to 5
[11] = system: L1210; test: Antitumor activity against mouse L1210 cells allografted in mouse assessed as increase in life span at 200 umol/kg/day, po using 0.9% (W/V) aqueous NaCl vehicle for 5 days 24 hrs after tumor inoculation in presence of THU 10 mg/kg/day on days 1 to 5; format: functional; outline: as §1
[12] = system: L1210; test: Antitumor activity against mouse L1210 cells allografted in mouse assessed as increase in life span at 400 umol/kg/day, ip using 0.9% (W/V) aqueous NaCl vehicle for 5 days 24 hrs after tumor inoculation; format: functional; outline: as §1
[13] = system: L1210; test: Antitumor activity against mouse L1210 cells allografted in mouse assessed as increase in life span at 100 umol/kg/day, po using 0.9% (W/V) aqueous NaCl vehicle for 5 days 24 hrs after tumor inoculation in presence of THU 10 mg/kg/day on days 1 to 5; format: functional; outline: as §1
[14] = system: L1210; test: Antitumor activity against mouse L1210 cells allografted in mouse assessed as increase in life span at 200 umol/kg/day, ip using 0.9% (W/V) aqueous NaCl vehicle for 5 days 24 hrs after tumor inoculation; format: functional; outline: as §1
[15] = system: L1210; test: Antitumor activity against mouse L1210 cells allografted in mouse assessed as increase in life span at 400 umol/kg/day, po using 0.01 N HCl vehicle for 5 days 24 hrs after tumor inoculation; format: functional; outline: as §1
[16] = system: L1210; test: Antitumor activity against mouse L1210 cells allografted in mouse assessed as increase in life span at 100 umol/kg/day, po using 0.01 N HCl vehicle for 5 days 24 hrs after tumor inoculation; format: functional; outline: as §1
[17] = system: L1210; test: Antitumor activity against mouse L1210 cells allografted in mouse assessed as increase in life span at 200 umol/kg/day, po using 0.01 N HCl vehicle for 5 days 24 hrs after tumor inoculation; format: functional; outline: as §1
[18] = system: L1210; test: Antitumor activity against mouse L1210 cells allografted in mouse assessed as increase in life span at 100 umol/kg/day, po using 0.1 N HCl vehicle for 5 days 24 hrs after tumor inoculation; format: functional; outline: as §1
[19] = system: L1210; test: Antitumor activity against mouse L1210 cells allografted in mouse assessed as increase in life span at 400 umol/kg/day, po using 0.1 N HCl vehicle for 5 days 24 hrs after tumor inoculation; format: functional; outline: as §1
[20] = system: L1210; test: Antitumor activity against mouse L1210 cells allografted in mouse assessed as increase in life span at 200 umol/kg/day, po using 0.1 N HCl vehicle for 5 days 24 hrs after tumor inoculation; format: functional; outline: as §1
[21] = system: L1210; test: Antitumor activity against mouse L1210 cells allografted in mouse assessed as increase in life span at 200 umol/kg/day, po using saline vehicle for 5 days 24 hrs after tumor inoculation; format: functional; outline: as §1
[22] = system: L1210; test: Antitumor activity against mouse L1210 cells allografted in mouse assessed as increase in life span at 100 umol/kg/day, po using saline vehicle for 5 days 24 hrs after tumor inoculation; format: functional; outline: as §1
[23] = system: L1210; test: Antitumor activity against mouse L1210 cells allografted in mouse assessed as increase in life span at 400 umol/kg/day, po using saline vehicle for 5 days 24 hrs after tumor inoculation; format: functional; outline: as §1

## CCCCCCCCCCCCCCCC(=O)OC[C@H]1O[C@@H](n2ccc(NC(=O)[C@H](CCCNC(=N)N)NC(=O)CNC(=O)OC(C)(C)C)nc2=O)[C@@H](O)[C@@H]1O.Cl
[1]
  ILS at 400 µmol/kg: 110%
[2]
  inhibition (INH): 6%
[3]
  inhibition (INH): 35.1%
[4]
  ILS at 100 µmol/kg: 30%
[5]
  inhibition (INH): 10.5%
[6]
  ILS at 200 µmol/kg: 44%

## CC(C)(C)OC(=O)NCC(=O)N[C@@H](CCCNC(=N)N)C(=O)Nc1ccn([C@@H]2O[C@H](COC(=O)C34CC5CC(CC(C5)C3)C4)[C@@H](O)[C@@H]2O)c(=O)n1.Cl
[1]
  ILS at 400 µmol/kg: 93%
[2]
  inhibition (INH): 1%
[3]
  inhibition (INH): 5.4%
[7]
  inhibition (INH): 18%
[8]
  inhibition (INH): 50%
[4]
  ILS at 100 µmol/kg: 21%
[5]
  inhibition (INH): 10.5%
[6]
  ILS at 200 µmol/kg: 43%

## Nc1ccn([C@@H]2O[C@H](CO)[C@@H](O)[C@@H]2O)c(=O)n1 [CYTARABINE]
[9]
  ILS at 100 µmol/kg: 69%
[1]
  ILS at 400 µmol/kg: 62%
[10]
  ILS: 138%
[2]
  inhibition (INH): -4%
[11]
  ILS: 92%
[12]
  ILS at 400 µmol/kg: 131%
[7]
  inhibition (INH): 7%
[8]
  inhibition (INH): 20%
[4]
  ILS at 100 µmol/kg: 15%
[13]
  ILS: 62%
[14]
  ILS at 200 µmol/kg: 100%
[6]
  ILS at 200 µmol/kg: 38%

## Cl.Nc1ccn([C@@H]2O[C@H](COC(=O)c3cccnc3)[C@@H](O)[C@@H]2O)c(=O)n1
[15]
  ILS at 400 µmol/kg: 69%
[2]
  inhibition (INH): 4%
[7]
  inhibition (INH): 0%
[8]
  inhibition (INH): 0%
[16]
  ILS at 100 µmol/kg: 31%
[17]
  ILS at 200 µmol/kg: 46%

## CCCCCCCCCCCCCCCC(=O)OC[C@H]1O[C@@H](n2ccc(N)nc2=O)[C@@H](O)[C@@H]1O.Cl
[15]
  ILS at 400 µmol/kg: 92%
[2]
  inhibition (INH): 13%
[3]
  inhibition (INH): 8.1%
[7]
  inhibition (INH): 6%
[8]
  inhibition (INH): 11%
[16]
  ILS at 100 µmol/kg: 46%
[17]
  ILS at 200 µmol/kg: 69%
[5]
  inhibition (INH): 13.2%

## Cl.Nc1ccn([C@@H]2O[C@H](COC(=O)C34CC5CC(CC(C5)C3)C4)[C@@H](O)[C@@H]2O)c(=O)n1
[2]
  inhibition (INH): 4%
[18]
  ILS at 100 µmol/kg: 46%
[3]
  inhibition (INH): 5.4%
[7]
  inhibition (INH): 28%
[8]
  inhibition (INH): 31%
[19]
  ILS at 400 µmol/kg: 130%
[20]
  ILS at 200 µmol/kg: 77%
[5]
  inhibition (INH): 7.9%

## Cl.Nc1ccn([C@@H]2O[C@H](COC(=O)c3ccccc3)[C@@H](O)[C@@H]2O)c(=O)n1
[2]
  inhibition (INH): 15%
[3]
  inhibition (INH): 0%
[7]
  inhibition (INH): 20%
[8]
  inhibition (INH): 47%
[21]
  ILS at 200 µmol/kg: 31%
[22]
  ILS at 100 µmol/kg: 15%
[5]
  inhibition (INH): 0%
[23]
  ILS at 400 µmol/kg: 62%

## Cl.Nc1ccn([C@@H]2O[C@H](COC(=O)C3CC4CCN3CC4)[C@@H](O)[C@@H]2O)c(=O)n1 (stereo not given in full)
[2]
  inhibition (INH): -2%
[7]
  inhibition (INH): 0%
[8]
  inhibition (INH): 5%
[21]
  ILS at 200 µmol/kg: 0%
[22]
  ILS at 100 µmol/kg: 8%
[23]
  ILS at 400 µmol/kg: 15%

## CC(C)(C)OC(=O)NCC(=O)N[C@@H](CCCNC(=N)N)C(=O)Nc1ccn([C@@H]2O[C@H](COC(=O)c3ccccc3)[C@@H](O)[C@@H]2O)c(=O)n1.Cl
[1]
  ILS at 400 µmol/kg: 43%
[2]
  inhibition (INH): 9%
[3]
  inhibition (INH): 13.5%
[7]
  inhibition (INH): 35%
[8]
  inhibition (INH): 52%
[4]
  ILS at 100 µmol/kg: 14%
[5]
  inhibition (INH): 5.3%
[6]
  ILS at 200 µmol/kg: 21%

Source: ChEMBL document CHEMBL3272176, “Nucleic acids. 16. Orally active derivatives of ara-cytidine” (1976)
